Screens (PubChem)
HGIII-sPLA2 inh: Inhibits HGIII-sPLA2 liposome hydrolysis, primary screen | QFRET BODIPY PC-A2 liposome hydrolysis, fluorescence | hit rate 0.56% among 370,000 | Q9NZ20 | inhibition, % at 12.2 µM;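 active = inhibition above mean plus 3 SD of compounds lying within the high and low control bounds, cut at about 19% in these data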
Target sequence (Q9NZ20 whole entry, looked up): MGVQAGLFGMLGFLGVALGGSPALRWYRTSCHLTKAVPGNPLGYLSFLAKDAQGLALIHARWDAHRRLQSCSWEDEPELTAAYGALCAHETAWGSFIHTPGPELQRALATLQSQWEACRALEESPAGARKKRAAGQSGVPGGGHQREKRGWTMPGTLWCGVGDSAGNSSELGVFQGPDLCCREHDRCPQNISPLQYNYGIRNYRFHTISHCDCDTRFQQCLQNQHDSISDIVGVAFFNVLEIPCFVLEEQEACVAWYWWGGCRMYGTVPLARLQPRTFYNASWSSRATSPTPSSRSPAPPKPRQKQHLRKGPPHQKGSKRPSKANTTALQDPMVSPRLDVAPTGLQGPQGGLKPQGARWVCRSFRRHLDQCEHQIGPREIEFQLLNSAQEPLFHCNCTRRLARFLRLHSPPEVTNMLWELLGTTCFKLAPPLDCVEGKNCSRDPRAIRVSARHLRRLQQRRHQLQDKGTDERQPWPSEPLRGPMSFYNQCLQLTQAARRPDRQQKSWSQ
SKKanGAS inh: SKKanGAS growth inhibition; S. pyogenes SKKanGAS, kanamycin growth, BacTiter-Glo, 6 h; inhibition, % at 7.5 µM; hit rate 1.3% among 300,000; AID 1662;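 active = mean replicate score, as percent of positive control median, at least 50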;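 note: strain carries kanamycin resistance gene driven by streptokinase promoter and grows in 40 µg/ml kanamycin; loss of luminescence reflects streptokinase promoter inhibition or plain growth inhibition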
ASAP1 inh: inhibitors of human ASAP1 ArfGAP activity. Q9ULH1. AID 624377. hit rate 0.19% among 360,000. ASAP1-stimulated ARF1 GTP hydrolysis, GDP FP detection. inhibition, % at 16.5 µM; in the data active = inhibition above about 25%
Calb FLC: C. albicans growth modulation with fluconazole; C. albicans CaCi-2 + fluconazole, Alamar Blue growth, 48 h; growth inhibition, % (no concentration beside the values); hit rate 0.57% among 300,000;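 active = growth inhibition above about 58% in most replicates, limit read from the data, passing the limit was not always enough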;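 note: all wells also contain fluconazole at 8 µg/ml as a sub-toxic cotreatment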
ARFGAP1 inhibitor: rat ARFGAP1 inhibition. Q62848. Arfgap1-stimulated ARF1 GTP hydrolysis, GDP FP detection. inhibition, % at 16.5 µM. hit rate 0.26% among 360,000;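 active = inhibition above a per-plate limit, mean inhibition of low control wells plus 3 SD, cut at about 25% in these data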
Target sequence (Q62848 1-136 limits assumed): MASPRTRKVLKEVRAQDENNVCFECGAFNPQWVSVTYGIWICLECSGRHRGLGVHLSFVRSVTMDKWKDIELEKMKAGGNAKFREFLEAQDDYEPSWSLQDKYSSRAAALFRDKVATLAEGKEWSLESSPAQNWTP
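System: truncated rat Arfgap1 GAP domain / Medium: HEPES-based buffer, pH 7.5 / Also added: N-terminally truncated human ARF1-GTP substrate / Incubation: enzyme reaction 120 min at 25 °C after 20 min preincubation / Measured by: FP of antibody-bound GDP Alexa 633 tracer, ex 620/em 688 nm / Replicates: singlicate, each compound tested once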
ARFGAP1 confirm: rat ARFGAP1 inhibition, confirmed. shares compounds with ARFGAP1 inhibitor. ARFGAP1-stimulated ARF1 GTP hydrolysis, GDP tracer FP. inhibition, % at 16.5 µM. hit rate 30% among 890. AID 651608;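 active = average inhibition over triplicates above the hit cutoff set in the earlier primary screen, cut at about 25% in these data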
sPLA2 confirm: human GIII-sPLA2 inhibition, confirmation. shares compounds with HGIII-sPLA2 inh. recombinant hGIII-sPLA2, BODIPY PC-A2 QFRET fluorescence. inhibition, % at 12.2 µM. hit rate 34% among 2,000;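 active = mean inhibition across triplicates above the hit cutoff set in the earlier primary screen, cut at about 19% in these data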
535nm interf: optically interferes with 535nm fluorescence in sPLA2 counter-screen; hit rate 8.5% among 2,000; BODIPY FL product fluorescence interference, QFRET; inhibition, % at 12.2 µM; shares compounds with HGIII-sPLA2 inh;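 active = average inhibition above the solvent-only control mean plus 3 SD, cut at about 6% in these data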
BODIPY interf DR: counter-screen for HGIII-sPLA2 inhibitors: 535nm fluorescence interference, dose response; shares compounds with HGIII-sPLA2 inh; BODIPY FL product fluorescence interference, cell-free; IC50, µM; 240 tested, under 10 active; AID 743455;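 active = IC50 at or below 10 µM; inactive = IC50 above 10 µM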
A number is an active result; – = inactive; · = no result given; + = active, no number. Hits are enriched below; roughly 2.3% of the tested compounds scored in any of these assays.

SMILES | HGIII-sPLA2 inh | SKKanGAS inh | ASAP1 inh | Calb FLC | ARFGAP1 inhibitor | sPLA2 confirm | 535nm interf | others
O=C(OCC#CCSc1nnc(-c2cccs2)o1)c1ccc(F)cc1 | – | · | · | · | · | · | ·
COc1ccc(CNC(=S)N/N=C(\C)c2ccc(OC)cc2)cc1 | – | – | – | – | – | · | ·
Cc1cccc(/C=N/Nc2ccc3ccccc3n2)c1 | 22.6 | – | – | – | 25.2 | – | – | ARFGAP1 confirm=–
COc1cccc(NC2=C(NCCO)C(=O)c3ccccc3C2=O)c1 | – | – | – | – | – | · | ·
CSc1ccc(C=NNc2ccc(S(=O)(=O)Nc3ccccc3C(=O)O)cc2[N+](=O)[O-])cc1 | – | · | – | · | – | · | ·
CCCCCC1CCC(c2n[nH]c(=S)n2C)CC1 (stereo unspecified) | 20 | – | – | 99 | – | 26 | –
Nc1cccc(C(=O)Nc2ccc3nc(-c4cccnc4)[nH]c3c2)c1 | – | – | – | – | 29 | · | · | ARFGAP1 confirm=–
O=C(c1ccc(Cl)cc1)N1CCN(c2ccccn2)CC1 | – | · | · | · | · | · | ·
O=C(c1ccc(Cl)cc1)c1cnc(-c2ccccc2)s1 | – | · | – | · | – | · | ·
CCCCCCCCN1C(=O)[C@@H](CC(=O)NCC23CC4CC(CC(C4)C2)C3)C[C@@]2(C(=O)OC)C1=C[C@H](COCc1ccccc1)O[C@@H]2C | – | · | · | · | · | · | ·
Cn1nccc1C(=O)N/N=C/c1c(O)ccc2ccccc12 | – | – | – | – | – | · | ·
OC1(C#Cc2c(-c3ccsc3)sc3ccccc23)CCCCC1 | – | · | – | · | – | · | ·
COc1ccc(NC(=O)c2ccc3c(=O)n(-c4ccc(OC)cc4OC)c(=S)[nH]c3c2)cc1 | – | – | – | – | – | · | ·
Nc1ccc(C#Cc2ccc3c(=O)c4ccccc4oc3c2)cc1 | – | – | – | – | – | · | ·
CC(OC(=O)c1ccc(NC(=O)CC#N)cc1)C(=O)NCCC1=CCCCC1 (stereo unspecified) | – | · | – | · | – | · | ·
CC(=O)N1CCCN(S(=O)(=O)c2ccc3c(c2)n(C)c(=O)c(=O)n3C)CC1 | – | · | · | · | · | · | ·
Cc1ccc(NC(=O)CN2CCCC2)cc1 | 79 | – | – | – | – | – | –
O=C(NC1CCCCN(Cc2cccc(Cl)c2)C1=O)C1CCCCC1 (stereo unspecified) | – | · | · | · | · | · | ·
O=C(NCc1ccccc1)C(c1ccncc1)n1c(=O)c(-c2cc3ccccc3[nH]2)nc2ccccc21 (stereo unspecified) | – | · | – | · | 24.9 | · | · | ARFGAP1 confirm=–
CSc1ccc(/C=N/NC(=O)c2ccc3nc[nH]c3c2)cc1 | – | · | – | · | 27.6 | · | · | ARFGAP1 confirm=–
C[C@H]1CCCN1c1cccc2c1S(=O)(=O)N1CC[C@H](C1)O2 | – | · | · | · | · | · | ·
COC(=O)C1=NN(c2cccc(C)c2)C2C(=O)N(c3ccccc3OC)C(=O)C12 (stereo unspecified) | 20.2 | – | – | – | – | – | –
O=C(NCc1ccccc1)N1CCNCC1 | 22 | – | – | – | – | – | –
COc1ccc(Sc2cccc(Cl)c2)c(C(=O)O)c1 | – | · | – | · | – | · | ·
CS(=O)(=O)N1CCN(c2nc3ccc(Cl)cc3s2)CC1 | 22.7 | – | – | – | – | – | –
SMILES | HGIII-sPLA2 inh | SKKanGAS inh | ASAP1 inh | Calb FLC | ARFGAP1 inhibitor | sPLA2 confirm | 535nm interf | others
FC(F)(F)Oc1ccc(Cn2ccc3ccc(-c4ccc5ccn(Cc6ccccc6)c5c4)cc32)cc1 | – | · | · | · | · | · | ·
CN(CCc1ccccc1)C(C(=O)c1ccc2c(c1)OCO2)c1nnnn1-c1ccccc1NC(=O)OC(C)(C)C (stereo unspecified) | – | · | – | · | – | · | ·
O=C(Nc1ccc(Cl)c([N+](=O)[O-])c1)Nc1nc2ccccc2s1 | · | – | · | – | · | · | ·
COc1ccc(-n2c(SCC(=O)NNC(=S)Nc3ccc(C)cc3)nnc2-c2ccccc2)cc1 | 31.0 | · | · | · | · | – | –
CCc1cc(C(=O)Nc2nc(-c3ccccn3)cs2)sc1C | 21 | · | – | · | – | 25 | –
COc1ccccc1NS(=O)(=O)c1cc2c(cc1C)NC(=O)CO2 | – | – | – | – | 51 | · | · | ARFGAP1 confirm=–
CCN(C(=O)[C@@H]1CC(=O)O[C@@H]1c1ccccc1)c1ccccc1 | – | · | · | · | · | · | ·
O=C(Nc1ccn(CCCNCc2ccccn2)c(=O)n1)OCc1ccccc1 | 21 | · | – | · | – | – | –
COC(=O)C1CN(Cc2ccc(OC)cc2)CCS(=O)(=O)N1Cc1ccc(OC)cc1 (stereo unspecified) | – | · | · | · | · | · | ·
O=C(Nc1ccc(Nc2ccncc2)cc1)c1ccc(Nc2ccnc3ccc([N+](=O)[O-])cc23)cc1[N+](=O)[O-] | – | 54 | – | – | 74 | · | · | ARFGAP1 confirm=+
Cc1ccc2c(c1)c1c(n2CC(O)CNC2CCCC2)CCCC1 (stereo unspecified) | 20.1 | – | – | – | – | – | –
COC(=O)[C@]12C[C@H](CC(=O)N3CCSCC3)C(=O)N(CCC3=CCCCC3)C1=C[C@H](C(C)C)O[C@@H]2C1CC1 | – | · | · | · | · | · | ·
COc1ccc(-n2c(=S)[nH]c3cc(C(=O)Nc4ccc(F)cc4)ccc3c2=O)c(OC)c1 | – | – | – | – | 25.5 | · | · | ARFGAP1 confirm=–
Cc1ccc(NC(=O)Nc2ccc3c(c2)[C@]2(CC(=O)N(CC(C)C)C2c2ccccc2)C(=O)N3C)cc1Cl (stereo partly specified) | – | · | · | · | · | · | ·
COc1ccccc1C(=O)N(CN1CCCC1=O)c1cccc(Cl)c1 | – | – | – | – | – | · | ·
COc1ccc(CNC(=O)c2sc(=O)n(Cc3ccc(-c4ccccc4)cc3)c2C)cc1OC | – | · | – | · | 26.2 | · | · | ARFGAP1 confirm=–
O=C(N/N=C/c1cc(Br)ccc1O)Nc1ccccc1 | – | – | – | – | 25.4 | · | · | ARFGAP1 confirm=–
O=C(Nc1ccc(Cl)cc1Cl)NC1CCN(S(=O)(=O)c2ccc(F)cc2)CC1 | 20.8 | – | – | – | – | – | –
COc1cc2c(cc1OC)C1(C)N(CC2)C(C(C)=O)=NN1c1ccc(Cl)cc1 (stereo unspecified) | 20 | – | – | – | – | – | –
FC(F)Sc1ccc(NC(=S)NC2CCCC2)cc1 | – | – | – | – | – | · | ·
CCN(CC)c1ccc(C(=C2C=CC(=[N+](CC)CC)C=C2)c2ccc(N(CC)CC)cc2)cc1 | 60.5 | · | – | · | 35.8 | 61.4 | – | ARFGAP1 confirm=–;BODIPY interf DR=–
COc1cc(CN2CCN(c3ncc(Cc4ccccc4)cn3)CC2)cc(OC)c1 | – | · | – | · | – | · | ·
Cc1oc2cc3oc(=O)c(CCC(=O)N(C)CC(=O)O)c(C)c3cc2c1C | 23.0 | – | – | – | – | – | –
